The target in series [1] is Human immunodeficiency virus type 1 integrase (Human immunodeficiency virus 1) (UniProt Q7ZJM1). In words: Inhibition of HIV1 integrase at 20 uM. Also on record: scale not given: the % may be the effect or the level left. Put shortly:
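Recombinant HIV-1 integrase (E. coli) was preincubated with compound for 30 min. It was then incubated for 30 min at 37 °C on plate-immobilized donor duplex in Tris–HCl pH 7.8, 25 mM NaCl, 7.5 mM MgCl₂, 5 mM β-mercaptoethanol and BSA. Biotinylated target duplex was added for 1 h at 37 °C. Integration products were detected by pNPP phosphatase read-out at A405, and inhibition was taken as the decrease in final absorbance.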

For series [2], the target named is Structural capsid protein (Human immunodeficiency virus 1) (UniProt Q76129). In words: Binding affinity to HIV1 capsid assessed as assembly rate per minute by ultraviolet spectrophotometry assay. Put shortly: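 Turbidity was read at 350 nm every 10 s after a short equilibration delay. Assembly rate (mOD/min) was taken from the initial slope of absorbance versus time.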

A short description of series [3]: Cytotoxicity against human CEM cells. The series is classed as cell-based. The settings on record: CEM cells (CCRF-CEM), read-out: TC50 (the source's name).
The target in series [4] is Protease (Human immunodeficiency virus 1) (UniProt Q9YQ12). In words: Inhibition of HIV1 protease. Put shortly:
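HIV-1 protease was preincubated with inhibitor (DMSO) for 20 min at room temperature in 0.1 M MES, 0.2 M NaCl, 5 mM EDTA, pH 5.5. The reaction was started with substrate Lys-Ala-Arg-Val-Leu-Phe(NO₂)-Glu-Ala-Met, and hydrolysis was followed as the A280 decrease over 40 min. Inhibition ratio was taken from Ai/A₀, with and without inhibitor.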

A short description of series [5]: Therapeutic index, TC50 for human CEM cells to EC50 for SIV. The series is classed as cell-based, CCRF-CEM.
Series [6] has as its target Peptidyl-prolyl cis-trans isomerase A (Homo sapiens, UniProt P62937). The series is described as follows: Binding affinity to human cyclophilin A by intrinsic tryptophan fluorescence titration assay. The settings on record: read-out: Kd. Put shortly:
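CypA intrinsic tryptophan fluorescence titration in 20 mM Tris–HCl, 100 mM NaCl, pH 7.4, at 25 °C, with compounds from 10 mM DMSO stocks. Excitation was 280 nm and emission was read at 340 nm. Kd was obtained by fitting intensity against final compound concentration to F₀/F = 1 + Ka·C.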

The subject of series [7] is Simian immunodeficiency virus. The series is described as follows: Antiviral activity against SIV in human CEM cells assessed as inhibition of virus-induced cytopathogenicity. Conditions: Simian immunodeficiency virus, CCRF-CEM; read-out: EC50. The series is classed as functional, organism-based, CCRF-CEM. The method, boiled down:
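SIV syncytium assay in CEM174 cells (2 × 10⁵ cells/ml) infected with 100 TCID₅₀ SIV per well alongside serial compound dilutions. Cultures were kept 5 days at 37 °C in humidified 5% CO₂, then giant-cell formation was scored microscopically. EC₅₀ is the concentration protecting cells from SIV cytopathogenicity by 50%.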
A general note: Cytopathic effects are the visible damage that an infection or toxin causes in cultured cells.

SMILES strings stand for the structures. Calls of active or inactive are those of the source. No cut-off for these calls is given here. A value given as a limit tells only on which side of the number the result lay.

Human immunodeficiency virus type 1 integrase (Human immunodeficiency virus 1), sequence (Q7ZJM1 as listed by the source): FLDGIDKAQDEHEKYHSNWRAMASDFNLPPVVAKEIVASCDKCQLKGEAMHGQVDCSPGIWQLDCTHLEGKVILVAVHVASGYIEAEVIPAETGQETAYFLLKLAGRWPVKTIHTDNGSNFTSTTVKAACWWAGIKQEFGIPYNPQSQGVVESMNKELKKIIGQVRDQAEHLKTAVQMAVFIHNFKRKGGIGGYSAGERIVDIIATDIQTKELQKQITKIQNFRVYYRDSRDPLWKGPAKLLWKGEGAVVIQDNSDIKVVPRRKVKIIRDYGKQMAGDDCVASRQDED
Protease (Human immunodeficiency virus 1), sequence (Q9YQ12 as listed by the source): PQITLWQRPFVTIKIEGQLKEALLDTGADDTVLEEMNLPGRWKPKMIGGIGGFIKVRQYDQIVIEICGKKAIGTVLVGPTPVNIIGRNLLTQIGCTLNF
Structural capsid protein (Human immunodeficiency virus 1), sequence (Q76129 as listed by the source): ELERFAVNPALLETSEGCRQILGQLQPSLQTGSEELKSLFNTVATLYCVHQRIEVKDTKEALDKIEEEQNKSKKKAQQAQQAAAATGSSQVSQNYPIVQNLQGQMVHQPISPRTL
Peptidyl-prolyl cis-trans isomerase A, sequence (P62937 whole entry): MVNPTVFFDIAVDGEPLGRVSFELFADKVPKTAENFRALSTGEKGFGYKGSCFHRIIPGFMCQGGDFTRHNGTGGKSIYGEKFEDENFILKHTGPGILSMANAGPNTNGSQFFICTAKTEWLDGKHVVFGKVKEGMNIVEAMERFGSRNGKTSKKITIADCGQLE

As usually defined, the Kd is the constant that tells how readily two partners part at equilibrium. By EC50 is commonly meant the concentration at which the effect is half-maximal. As to `COc1ccc(NC(=S)Nc2ccc3ccccc3c2)cc1`, the Activity in series [1] was < 20%. In addition, the Activity (milli optical density/minute) in series [2] turned out to be 66.7. The CC50 in series [3] was determined as 16.1 µM. Moreover, the outcome in series [4] was inactive. For the same molecule, the selectivity ratio in series [5] was 7. Besides, the dissociation constant (Kd) in series [6] is 124 µM. For the same molecule, the EC50 in series [7] worked out at 2.3 µM.
Regarding `Cc1cccc(NC(=S)Nc2ccc3c(c2)C(=O)OC3)c1`, the Activity in series [1] was < 20%. Also, in series [2], the Activity (milli optical density/minute) came out at 64.6. Also, the CC50 in series [3] is 16 µM. In addition, the outcome in series [4] was inactive. Also, the selectivity ratio in series [5] worked out at 1. In addition, the Kd in series [6] turned out to be 141 µM. Besides, in series [7], the EC50 was found to be 11.6 µM.
Turning to `COc1ccc(NC(=S)Nc2ccc(S(=O)(=O)Nc3cc(C)on3)cc2)cc1`, in series [1], the Activity is < 20%. Moreover, the Activity (milli optical density/minute) in series [2] is 40. Moreover, the CC50 in series [3] was 41.9 µM. The result in series [4] was inactive. Further, in series [5], the selectivity ratio came out at 27. Besides, the dissociation constant (Kd) in series [6] stood at 101 µM. The EC50 in series [7] worked out at 1.5 µM.
Take `Cc1ccc(NC(=S)Nc2ccc(S(=O)(=O)Nc3cc(C)on3)cc2)cc1`: in series [2], the Activity (milli optical density/minute) came out at 45.9. In addition, the CC50 in series [3] is 41.4 µM. Moreover, the selectivity ratio in series [5] was 4. In series [6], the dissociation constant (Kd) was found to be 119 µM. The EC50 in series [7] is 9.6 µM.
On to `O=C1OCc2ccc(NC(=S)Nc3cccc(Br)c3)cc21`, for which the Activity in series [1] is < 20%. Also, in series [2], the Activity (milli optical density/minute) amounted to 69.6. For the same molecule, in series [3], the CC50 turned out to be 30.8 µM. In addition, the outcome in series [4] was inactive. In series [5], the selectivity ratio was 7. Besides, in series [6], the Kd amounted to 125 µM. In addition, in series [7], the half-maximal effective concentration (EC50) was determined as 4.6 µM.
Consider `CCN(CC)c1nc(C)cc(NCCNC(=S)Nc2cccc(Br)c2)n1`, for which the result in series [2] was inactive. For the same molecule, the CC50 in series [3] was 8.43 µM. Further, the selectivity ratio in series [5] came out at 2. Further, the Kd in series [6] was 200 µM. Further, the EC50 in series [7] stood at 5.5 µM.
As for `O=C1OCc2ccc(NC(=S)Nc3ccc(Cl)cc3)cc21`, in series [1], the Activity was < 20%. For the same molecule, the Activity (milli optical density/minute) in series [2] is 49.6. Further, in series [3], the CC50 worked out at 83.9 µM. For the same molecule, in series [4], the outcome was inactive. Moreover, the selectivity ratio in series [5] came to 14. In series [6], the Kd came to 222 µM. Also, in series [7], the EC50 came to 6.2 µM.
Take `COc1ccc(NS(=O)(=O)c2ccc(NC(=S)Nc3ccc(Cl)cc3)cc2)cc1`: the Activity (milli optical density/minute) in series [2] came to 26.3. The CC50 in series [3] is 77.5 µM. In addition, the selectivity ratio in series [5] turned out to be 19. The equilibrium dissociation constant (Kd) in series [6] stood at 60.8 µM. Also, the EC50 in series [7] is 4.1 µM.
Regarding `O=C1OCc2ccc(NC(=S)Nc3cc(Cl)c(Cl)cc3Cl)cc21`, the Activity in series [1] was < 20%. In series [2], the Activity (milli optical density/minute) amounted to 67.8. The CC50 in series [3] was found to be 24.4 µM. Also, the result in series [4] was inactive. Further, the selectivity ratio in series [5] amounted to 8. In addition, the dissociation constant (Kd) in series [6] stood at 147 µM. For the same molecule, the concentration giving a half-maximal response (EC50) in series [7] was 3 µM.
`COc1ccc(NC(=S)Nc2ccc3c(c2)C(=O)OC3)cc1`: the Activity in series [1] is < 20%. The Activity (milli optical density/minute) in series [2] came out at 59.1. The CC50 in series [3] came to 91.9 µM. In series [4], the outcome was inactive. In addition, the selectivity ratio in series [5] worked out at 20. Moreover, the equilibrium dissociation constant (Kd) in series [6] is 172 µM. Further, the EC50 in series [7] was 4.7 µM.
Regarding `O=C1OCc2ccc(NC(=S)Nc3cccc(F)c3)cc21`, in series [1], the Activity was < 20%. Also, in series [2], the Activity (milli optical density/minute) is 78.6. Further, in series [3], the CC50 came out at 60.2 µM. Besides, the result in series [4] was inactive. Also, in series [5], the selectivity ratio is 10. For the same molecule, the Kd in series [6] came to 140 µM. Also, the concentration giving a half-maximal response (EC50) in series [7] was 6.3 µM.
In the case of `O=C1OCc2ccc(NC(=S)Nc3ccc(F)cc3)cc21`, the Activity in series [1] was < 20%. Moreover, in series [2], the Activity (milli optical density/minute) came out at 55.7. In series [3], the CC50 worked out at 83.7 µM. Besides, the result in series [4] was inactive. The selectivity ratio in series [5] turned out to be 5. In series [6], the Kd was determined as 227 µM. Further, the EC50 in series [7] was 15.8 µM.

(Values after ChEMBL document CHEMBL1153444, “Discovery of dual inhibitors targeting both HIV-1 capsid and human cyclophilin A to inhibit the assembly and uncoating of the viral capsid” (Bioorg Med Chem, 2009).)
